Experimental data gathered from unrelated publications.
Compare with care: the assays were run in different laboratories.
CDK18: Cyclin-dependent kinase 18 (CDK18, Homo sapiens, UniProt Q07002)
CDK18 with cyclin Y: Cyclin-dependent kinase 18, with cyclin Y (CDK18, Homo sapiens, UniProt Q07002)

| Compound | target | test | conditions | measurement | value |
| --- | --- | --- | --- | --- | --- |
| COc1ccc2[nH]c3c4[nH]c5ccc(OC)cc5c4c4c(c3c2c1)C(=O)NC4=O | CDK18 | binding | 1 µM | remaining binding | 80% |
| COc1ccc2oc(-c3ccc4nc(N)oc4c3)c/c(=N\c3ccccc3NC(=O)CCN)c2c1 | CDK18 with cyclin Y | binding | 1 µM | remaining binding | 108% |
| Cc1ccc(NC(=O)c2ccnc(C(F)(F)F)c2)cc1-c1cc(OCCO)nc(N2CCOCC2)c1 | CDK18 | binding | 1 µM | remaining binding | 100% |
| CCCCC(=O)Nc1ccc(-c2ccc3ncn(CCC)c(=O)c3c2)cn1 | CDK18 | binding, competition with immobilised ligand | 0.5 µM | remaining binding | 100% |
| C=CC(=O)N1CCC[C@@H](n2nc(-c3ccc(Oc4ccccc4)cc3)c3c(N)ncnc32)C1 | CDK18 | enzyme activity, inhibitor | 1 µM | inhibition | 3% |
| CC(C)S(=O)(=O)c1ccc2nccc(Nc3ccc4sc(C5CCCC5)nc4c3)c2c1 | CDK18 with cyclin Y | enzyme activity, inhibitor | 1 µM | activity vs control | 104% |
| C1=C/COCc2cc(ccc2OCCN2CCCC2)Nc2nccc(n2)-c2cccc(c2)COC/1 | CDK18 | binding | 0.1 µM | remaining binding | 92% |
| C=CC(=O)N1CCC([C@@H]2CCNc3c(C(N)=O)c(-c4ccc(Oc5ccccc5)cc4)nn32)CC1 | CDK18 | enzyme activity, inhibitor | 1 µM | inhibition | 9% |
